Measurements as given in ChEMBL document CHEMBL1157331, “Xenicane-type diterpenes with cytotoxicity from Xenia florida” (J Nat Prod, 2006).
In brackets after ≈: the same amount, converted by molar mass.

What was measured:
KB = assay: Cytotoxicity against human KB cells after 72 hrs; type: functional; conditions: read-out: ED50 (the source's name)
Procedure, shortened: (§1)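 Methylene blue binding to fixed cell monolayers. 2880 cells/well seeded, 3 h later sample added; samples prepared at […], incubated 37 °C for 3 days. Absorbance read at 650 nm. ED50 is the concentration giving 50% reduction of absorbance versus untreated cells. Mitomycin as positive control.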

WiDr = assay: Cytotoxicity against human WiDr cells after 72 hrs; type: functional, cell-based; conditions: for EC50: read-out: ED50 (the source's name); procedure, shortened: as §1
[1] = Cytotoxicity against human Hepa cells after 72 hrs; type: functional; conditions: read-out: ED50 (the source's name); procedure, shortened: as §1

Compound `C=C1[C@@H]2[C@H](OC(C)=O)OC=C([C@H](OC(C)=O)[C@@H](C=C(C)C)OC(C)=O)[C@H]2CC[C@]2(C)O[C@H]2[C@@H](OC(=O)c2ccccc2)[C@H]1O` [FLORXENILIDE B] has an EC50 (KB) of 11.4 mg/L (≈ 18.6 µM), an IC50 (WiDr) of 3.7 µM and an EC50 (WiDr) of 1.88 mg/L (≈ 3.07 µM). For the same compound, the EC50 [1] was 8.03 mg/L (≈ 13.1 µM).
For `C=C1[C@@H]2[C@H](OC(C)=O)OC=C([C@H](OC(C)=O)[C@@H](C=C(C)C)OC(C)=O)[C@H]2CC/C(C)=C/[C@@H](OC(=O)c2ccccc2)[C@H]1OC(=O)c1ccccc1`, the EC50 (KB) was > 20 mg/L, the EC50 (WiDr) was > 20 mg/L and the EC50 [1] was > 20 mg/L.
For `CO[C@@]12CC[C@H](O)[C@@](C)(CC[C@@H]3/C(=C\C=C\C(C)(C)O)COC(=O)[C@H]31)C2` [FLORXENILIDE C], the EC50 (KB) was > 20 mg/L, the EC50 (WiDr) was > 20 mg/L and the EC50 [1] was > 20 mg/L.
For `C=C1[C@@H]2[C@H](OC(C)=O)OC=C([C@H](OC(C)=O)[C@@H](C=C(C)C)OC(C)=O)[C@H]2CC/C(C)=C/[C@@H](OC(=O)c2ccccc2)[C@H]1O` [FLORXENILIDE A], the EC50 (KB) was > 20 mg/L, the IC50 (WiDr) was 4.5 µM and the EC50 (WiDr) was 2.73 mg/L (≈ 4.58 µM). For the same compound, the EC50 [1] was > 20 mg/L.
With `CO[C@@]12CC[C@H](OC(C)=O)[C@@](C)(CC[C@@H]3/C(=C\C=C\C(C)(C)O)COC(=O)[C@H]31)C2` [FLORXENILIDE C MONOACETATE] the EC50 (KB) was > 20 mg/L, the EC50 (WiDr) was > 20 mg/L and the EC50 [1] was > 20 mg/L.
Compound `CO[C@@]12[C@H](COC(N)=O)C3=C(C(=O)C(C)=C(N)C3=O)N1C[C@@H]1N[C@@H]12` [MITOMYCIN] has an EC50 (KB) of 0.56 mg/L (≈ 1.67 µM), an EC50 (WiDr) of 0.35 mg/L (≈ 1.05 µM) and an EC50 [1] of 0.04 mg/L (≈ 0.12 µM).
In the case of `C=C1C(=O)[C@H](OC(=O)c2ccccc2)/C=C(\C)CC[C@@H]2C([C@H](OC(C)=O)[C@@H](C=C(C)C)OC(C)=O)=CO[C@@H](OC(C)=O)[C@@H]12`, the EC50 (KB) is reported as > 20 mg/L, the EC50 (WiDr) is reported as > 20 mg/L and the EC50 [1] is reported as > 20 mg/L.
